Results taken from ChEMBL document CHEMBL4431364, “Discovery and synthetic optimization of a novel scaffold for hydrophobic tunnel-targeted autotaxin inhibition” (Bioorg Med Chem, 2016).

Assays:
[1] = target: T1, Autotaxin (Homo sapiens, UniProt Q13822); assay: Inhibition of C-terminal FLAG tagged human recombinant ATX expressed in insect sf9 cells using FS-3 as substrate measured every 2 mins for 60 mins by FRET assay
In short: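 Dose response over 0.03 to 30 μM compound, 10 nM human FLAG-fusion ATX, 1 μM FS-3 in pH 8.0 Tris/BSA assay buffer. Fluorescence at 485/520 nm every 2 min for 60 min at 37 °C, normalized to no-ATX and no-compound controls. IC50 by non-linear regression. Triplicate.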

[2] = target: T1, Autotaxin; assay: Inhibition of C-terminal FLAG tagged human recombinant ATX expressed in insect sf9 cells at 10 uM using FS-3 as substrate measured every 2 mins for 60 mins by FRET assay
In short: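 10 μM compound with 10 nM human FLAG-fusion ATX in pH 8.0 Tris buffer (30 μM BSA, 1 mM CaCl2, 1 mM MgCl2, 5 mM KCl, 140 mM NaCl) and 1 μM FS-3. Fluorescence at ex 485/em 520 nm read every 2 min for 60 min at 37 °C. Normalized to no-ATX (0%) and ATX without compound (100%). Triplicate.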

[3] = target: T1, Autotaxin; assay: Inhibition of C-terminal FLAG tagged human recombinant ATX expressed in insect sf9 cells at 10 uM using pNP-TMP as substrate measured every 2 mins for 60 mins by absorbance
[4] = target: T2, Glycerophosphocholine cholinephosphodiesterase ENPP6 (Homo sapiens) (UniProt Q6UWR7); assay: Inhibition of C-terminal FLAG tagged human recombinant NPP6 expressed in insect sf9 cells assessed as remaining enzyme activity response at 10 uM using pNPPC as substrate measured every 2 mins for 1 hr by […]
T2 sequence (whole entry): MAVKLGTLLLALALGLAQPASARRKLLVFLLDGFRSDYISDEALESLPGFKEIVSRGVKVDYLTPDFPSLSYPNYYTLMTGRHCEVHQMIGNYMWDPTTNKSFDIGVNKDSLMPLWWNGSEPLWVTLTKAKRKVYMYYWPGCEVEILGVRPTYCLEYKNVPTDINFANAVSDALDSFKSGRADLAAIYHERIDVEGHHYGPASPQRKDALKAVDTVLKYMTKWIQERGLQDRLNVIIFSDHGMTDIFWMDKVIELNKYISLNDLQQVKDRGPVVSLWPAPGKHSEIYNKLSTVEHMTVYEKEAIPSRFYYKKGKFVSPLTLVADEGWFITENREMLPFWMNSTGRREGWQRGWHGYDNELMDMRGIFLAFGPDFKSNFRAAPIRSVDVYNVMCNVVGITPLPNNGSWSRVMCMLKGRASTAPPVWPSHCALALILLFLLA
In short: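 Final 10 nM human FLAG-fusion NPP6, 10 μM compound, 10 μM pNPPC in 500 mM NaCl, 100 mM Tris-HCl, 0.05% Triton X-100, pH 9. A405 at 37 °C every 2 min for 1 h. Background absorbance subtracted. Mean percent response relative to enzyme-only control (no-enzyme = 0%). Triplicate.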

[5] = target: T3, Ectonucleotide pyrophosphatase/phosphodiesterase family member 7 (Homo sapiens) (UniProt Q6UWV6); assay: Inhibition of C-terminal FLAG tagged human recombinant NPP7 expressed in insect sf9 cells assessed as remaining enzyme activity response at 10 uM using pNPPC as substrate measured every 2 mins for 1 hr by […]
T3 sequence (whole entry): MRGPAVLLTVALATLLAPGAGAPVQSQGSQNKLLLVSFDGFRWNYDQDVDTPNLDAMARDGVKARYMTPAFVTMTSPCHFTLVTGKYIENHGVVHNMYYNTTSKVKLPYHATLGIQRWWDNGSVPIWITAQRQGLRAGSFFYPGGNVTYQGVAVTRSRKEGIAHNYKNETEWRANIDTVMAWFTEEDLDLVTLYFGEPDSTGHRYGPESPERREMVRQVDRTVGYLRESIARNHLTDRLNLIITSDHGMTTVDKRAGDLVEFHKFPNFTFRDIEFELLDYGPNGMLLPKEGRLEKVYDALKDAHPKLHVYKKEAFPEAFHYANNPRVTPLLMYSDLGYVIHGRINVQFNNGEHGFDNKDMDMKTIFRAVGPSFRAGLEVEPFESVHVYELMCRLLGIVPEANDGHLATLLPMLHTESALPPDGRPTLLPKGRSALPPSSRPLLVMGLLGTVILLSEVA
In short: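 Human FLAG-fusion NPP7 (10 nM final) with 10 μM compound and 10 μM pNPPC in 50 mM Tris-HCl, 150 mM NaCl, 10 mM taurocholate, pH 8. Absorbance at 405 nm, 37 °C, every 2 min for an hour. Background subtracted. Mean percent of enzyme-only response (no-enzyme = 0%). Triplicate.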

[6] = target: T1, Autotaxin; assay: Inhibition of C-terminal FLAG tagged human recombinant ATX expressed in insect sf9 cells using pNP-TMP as substrate measured every 2 mins for 60 mins by absorbance
In short: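 Dose response 0.03 to 30 μM compound against 10 nM human FLAG-fusion ATX with 1 mM pNP-TMP in pH 8.0 Tris/BSA buffer. A405 every 2 min for 60 min at 37 °C, normalized to no-enzyme and uninhibited controls. IC50 by non-linear regression. Triplicate.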

| Structure (SMILES) | IC50 [1] | inhibition [2] | inhibition [3] | Activity [4] | Activity [5] | IC50 [6] |
| --- | --- | --- | --- | --- | --- | --- |
| O=C(O)c1ccccc1N1CCN(C(=O)COc2cc(Cl)cc(Cl)c2)CC1 | 2.2 µM | 59.8% | 23.4% | 91% | 90.2% |  |
| O=C(O)c1cccc(N2CCN(C(=O)COc3cccc(C(F)(F)F)c3)CC2)c1 | 2.2 µM | 67.1% | 37.9% | 89.2% | 87.3% |  |
| O=C(COc1ccc(C(F)(F)F)cc1)N1CCN(c2cccc([N+](=O)[O-])c2)CC1 | 4.2 µM | 60.4% | 30.3% |  |  |  |
| O=C(COc1ccc(Cl)cc1Cl)N1CCN(c2cccc([N+](=O)[O-])c2)CC1 | 3.4 µM | 73.2% | 7.3% | 89.8% | 89.5% |  |
| O=C(O)c1ccccc1N1CCN(C(=O)COc2ccc(Cl)cc2)CC1 | 6 µM | 74.5% | 32.1% |  |  |  |
| O=C(COc1cccc(Cl)c1)N1CCN(c2cccc([N+](=O)[O-])c2)CC1 | 5.8 µM | 62.4% | 17.1% |  |  |  |
| O=C(COc1cc(Cl)cc(Cl)c1)N1CCN(c2ccc([N+](=O)[O-])cc2)CC1 | 2.3 µM | 63% | 20.4% | 95.8% | 93.1% |  |
| O=C(COc1ccc(Cl)cc1Cl)N1CCN(c2ccc([N+](=O)[O-])cc2)CC1 | 3.7 µM | 51.8% |  | 92.2% | 103% |  |
| O=C(O)c1cccc(N2CCN(C(=O)COc3ccccc3C(F)(F)F)CC2)c1 | 8.1 µM | 51.5% | 23.7% |  |  |  |
| O=C(O)c1cccc(N2CCN(C(=O)COc3cccc(F)c3)CC2)c1 | 8.9 µM | 55.2% | 30.2% |  |  |  |
| O=C(O)c1ccc(N2CCN(C(=O)COc3ccc(Cl)cc3)CC2)cc1 | 4.1 µM | 50.8% | 19.6% |  |  |  |
| CC(=O)OC1(C(=O)COC(=O)c2ccco2)CC2CCC3C4C=CC(=O)CC4(C)CCC3C2(C)C1 (stereo not drawn) | 5.7 µM | 59.6 to 59.7% |  |  |  |  |
| O=C(COc1cccc(Cl)c1)N1CCN(c2ccc([N+](=O)[O-])cc2)CC1 | 4.6 µM | 70.6% | 15.6% |  |  |  |
| O=C(O)c1ccccc1N1CCN(C(=O)COc2ccc(C(F)(F)F)cc2)CC1 | 1.8 µM | 89.1% | 43.7% | 97.6% | 90.5% |  |
| O=C(O)c1cccc(N2CCN(C(=O)COc3cccc(Cl)c3)CC2)c1 | 2.6 µM | 80% | 37.1% | 96.4% | 84.3% |  |
| O=C(O)c1cccc(N2CCN(C(=O)COc3ccc(C(F)(F)F)cc3)CC2)c1 | 7.5 µM | 65% | 31.6% |  |  |  |
| O=C(COc1ccc(Cl)cc1)N1CCN(c2cccc([N+](=O)[O-])c2)CC1 | 5.4 µM | 62.6% | 23.8% |  |  |  |
| O=C(COc1cccc(F)c1)N1CCN(c2ccc([N+](=O)[O-])cc2)CC1 | 6.6 µM | 63% |  |  |  |  |
| O=C(O)c1ccccc1N1CCN(C(=O)COc2ccccc2Cl)CC1 |  | 12.1% | 1.7% |  |  |  |

Continued by falling IC50 [1], values first:

| IC50 [1] | inhibition [2] | inhibition [3] | Activity [4] | Activity [5] | IC50 [6] | Structure (SMILES) |
| --- | --- | --- | --- | --- | --- | --- |
| 11.4 µM | 50% | 38.2% |  |  |  | O=C(COc1ccccc1C(F)(F)F)N1CCN(c2ccccc2[N+](=O)[O-])CC1 |
| 9.2 µM | 54.6% | -3.7% |  |  |  | O=C(COc1ccccc1C(F)(F)F)N1CCN(c2ccc([N+](=O)[O-])cc2)CC1 |
| 8.2 µM | 59.1% | 38% |  |  |  | O=C(COc1ccc(Cl)cc1)N1CCN(c2ccccc2[N+](=O)[O-])CC1 |
| 8.1 µM | 50.2% | 26.6% |  |  |  | O=C(COc1ccc(C(F)(F)F)cc1)N1CCN(c2ccc([N+](=O)[O-])cc2)CC1 |
| 7.3 µM | 54.6% | 56.2% |  |  | 5.2 µM | O=C(O)c1cccc(N2CCN(C(=O)COc3cc(Cl)cc(Cl)c3)CC2)c1 |
| 6.7 µM | 56.4% | 7.7% |  |  |  | O=C(COc1ccccc1C(F)(F)F)N1CCN(c2cccc([N+](=O)[O-])c2)CC1 |
| 6.6 µM | 48% | 7.5% |  |  |  | COc1ccc2c(c1)C(NCc1cc(OC)c(OC)cc1N)CCO2 (stereo not drawn) |
| 6.5 µM | 56% | 6.8% |  |  |  | O=C(O)c1ccc(N2CCN(C(=O)COc3cccc(Cl)c3)CC2)cc1 |
| 6.4 µM | 65.4% |  |  |  |  | O=C(COc1ccc(F)cc1)N1CCN(c2ccc([N+](=O)[O-])cc2)CC1 |
| 6.2 µM | 59.8% | 13.3% |  |  |  | O=C(COc1cccc(F)c1)N1CCN(c2cccc([N+](=O)[O-])c2)CC1 |
| 6 µM | 54.1% | -6.9% |  |  |  | CCCCCCCCCCCCCC(=O)NC(CCC(=O)O)C(=O)O (stereo not drawn) |
| 4.9 µM | 63.3% | 4.1% |  |  |  | O=C(COc1cccc(C(F)(F)F)c1)N1CCN(c2ccc([N+](=O)[O-])cc2)CC1 |
| 4.7 µM | 72.6% | 44.7% |  |  | 11.3 µM | O=C(COc1ccc(C(F)(F)F)cc1)N1CCN(c2ccccc2[N+](=O)[O-])CC1 |
| 4.6 µM | 58.1% | 41.1% |  |  |  | O=C(O)c1cccc(N2CCN(C(=O)COc3ccc(F)cc3)CC2)c1 |
| 4.6 µM | 61.9% | 14.3% |  |  |  | O=C(COc1cccc(C(F)(F)F)c1)N1CCN(c2cccc([N+](=O)[O-])c2)CC1 |
| 4.1 µM | 69.8% | 37.1% |  |  |  | O=C(COc1ccc(Cl)cc1Cl)N1CCN(c2ccccc2[N+](=O)[O-])CC1 |
| 4 µM | 65.5% | 27.7% | 92.2% | 86.3% |  | O=C(CCCOc1ccc(Cl)cc1Cl)N1CCN(c2ccc([N+](=O)[O-])cc2)CC1 |
| 3.7 µM | 79.8% | 56.6% | 93.4% | 89.2% | 6.2 µM | O=C(O)c1cccc(N2CCN(C(=O)COc3ccc(Cl)cc3)CC2)c1 |
| 3 µM | 77.7% | 46.8% | 93.4% | 99% | 11.4 µM | O=C(COc1cc(Cl)cc(Cl)c1)N1CCN(c2ccccc2[N+](=O)[O-])CC1 |
| 2.2 µM | 76% | 19.9% | 94% | 114% |  | O=C(COc1ccc(Cl)cc1)N1CCN(c2ccc([N+](=O)[O-])cc2)CC1 |
| 2.1 µM | 76.1% | 29.5% | 95.2% | 103% |  | O=C(O)c1cccc(N2CCN(C(=O)COc3ccc(Cl)cc3Cl)CC2)c1 |
